Assay [1] in a line: inhibitors of TNFa-induced NFkB p65 translocation, primary screen, imaging, HUVEC, MLSMR starter and 10KST1 sets (AID 438;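 active = inhibition above 20% together with a positive visual image hit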;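 note: compound added about 3h40 before a 20 min TNFalpha stimulation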;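 for inhibition: signal is the nuclear over cytoplasmic p65 intensity ratio per well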). The following applies: HUVEC TNFa-induced p65 nuclear translocation; cell count: measured here: nuclei count (cytotoxicity indicator), at 2.08 µM; inhibition: at 2 µM, stronger effect = higher value, 0% TNFa-plus-vehicle, 100% no-TNFa wells.
Assay [2] in a line: endothelial E-selectin expression blockers – imaging, HUVEC, immunofluorescence, MLSMR starter and 10KST1 sets, primary screen (AID 487).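 For inhibition: signal is fraction of cell area covered by stained E-selectin grains.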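 For nuclei count: 100% = median nuclei count of all wells on the same plate.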 The note with it: HUVEC TNFalpha-induced E-selectin immunofluorescence imaging, at 2 µM; inhibition: stronger effect = higher value; nuclei count: measured here: cell number, toxicity.
Assay [3] can be described thus: Primary imaging screen for DUSP6 inhibitors that restore phospho-Erk in transfected HeLa cells, chemical complementation (AID 609;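 active = compounds giving at least 50% inhibition in the cell-based MKP-3 phosphatase rescue imaging test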;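 for inhibition: phospho-Erk level distribution per well compared with pooled transfected vehicle control wells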). The following applies: HeLa MKP-3 transfected, phospho-Erk imaging KS statistic, at 10 µM, cells stimulated with TPA for 15 min.
In assay [4] the target is Dual specificity protein phosphatase 6 (Homo sapiens) (UniProt Q16828). The description is as above. The note with it: HeLa MKP-3 transfected, phospho-Erk imaging KS statistic; at 10 µM; stronger effect = higher value; cells stimulated with TPA for 15 min.
In assay [5] the target is Voltage-gated potassium channel subunit beta-2 (Rattus norvegicus) (UniProt P62483). Put plainly: inhibitors of rat Kvbeta2 reductase activity – biochemical, NADPH fluorescence, primary screen (AID 622;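 active = fluorescence slope higher than the sample average by over 3 SD, cut at about -0.22 in these data, passing the limit was not always enough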;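 note: slope of raw intensity against log time taken from 70 to 1610 s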). The note with it: recombinant KvBeta, 4-cyanobenzaldehyde reduction, at 10 µM, stronger effect = higher value.
The target is the same in assay [6]. Put plainly: enhancers of rat Kvbeta2 NADPH turnover – biochemical, NADPH fluorescence, primary screen (AID 623;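 active = NADPH fluorescence slope more negative than the mean of all samples by about 3 SD, 99.7% confidence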;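 note: fluorescence intensity change per second fitted from 20 to 320 s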). The note with it: Recombinant KvBeta, NADPH fluorescence decrease slope, 10 min; at 10 µM; stronger effect = lower value.
Assay [7] has as its target Alpha-2C adrenergic receptor (Homo sapiens) (UniProt P18825). The assay can be described thus: compounds altering alpha2C-coupled GIRK flux – cell-based, HEK293 alpha2C/GIRK1/2, thallium flux, primary screen (AID 624;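 active = fluorescence slope after compound addition differing from the mean of all screened samples at 99.7% confidence, in either direction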;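 note: slope of fluorescence ratio to pre-addition baseline per second over 15 to 24 s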). The following applies: thallium flux BTC fluorescence, at 10 µM, actives lie on both sides.
A short description of assay [8]: inhibitors of larval lipid processing in zebrafish, primary screen, whole organism, PED6 fluorescence, gall bladder and intestine (AID 686;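 active = a full or partial loss of lipid-probe fluorescence in the fish gall bladder, intestine or both, judged by eye; inactive = no fluorescence loss, or compound toxic to the fish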;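 note: larvae 5 to 7 days old with five fish per well; signal comes from phospholipase A2 cleavage of quenched PED6 carried via bile; overnight exposure to compound and PED6 before scoring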). The note with it: Zebrafish larvae PED6 lipid processing, fluorescence scoring; screened at 20 µM (by protocol). In outline: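 Test system – live zebrafish larvae aged 5-7 days, whole organism · Buffer or medium – E3 fish medium · Reagent – quenched phospholipase substrate PED6, 100 nM final, ingested by larvae · Doses – 20 µM single dose · Incubation – overnight compound and PED6 incubation · Technique – visual fluorescence microscopy scoring of gall bladder, gut · Read-out basis – visual per-well fluorescence inhibition score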

Assay [9] can be described thus: loss of swimming-algae plug formation – whole organism, Chlamydomonas reinhardtii, WT vs cilia-less mutant, absorbance, 96-well, primary screen (AID 463189;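 active = inhibition at or above 50% relative to wild type and mutant plate controls; inactive = inhibition below 50%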;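 note: 0% = wild type cc124 cells in DMSO and 100% = ciliumless bld1 mutant cells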). The following applies: Chlamydomonas reinhardtii gravitaxis, OD600 absorbance, 2 days; at 10 µM; stronger effect = higher value.
Where [10] appears, read: measured here: cell density z-score.
The mark [11] stands for this setting: measured here: nuclear c-Myc green intensity z-score.
[12] abbreviates: measured here: nuclear pErk red intensity z-score, stronger effect = higher value.

Experimental findings from PubChem BioAssay are described below.

Activity calls are given as the source filed them.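 Rule for the calls, unless noted: active = visually confirmed hit in the image check and inhibition above 20%; inconclusive = visually confirmed hit but inhibition not above 20%; inactive = no visual hit in the image check.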

Chain of Alpha-2C adrenergic receptor (Homo sapiens) (P18825 whole entry, looked up): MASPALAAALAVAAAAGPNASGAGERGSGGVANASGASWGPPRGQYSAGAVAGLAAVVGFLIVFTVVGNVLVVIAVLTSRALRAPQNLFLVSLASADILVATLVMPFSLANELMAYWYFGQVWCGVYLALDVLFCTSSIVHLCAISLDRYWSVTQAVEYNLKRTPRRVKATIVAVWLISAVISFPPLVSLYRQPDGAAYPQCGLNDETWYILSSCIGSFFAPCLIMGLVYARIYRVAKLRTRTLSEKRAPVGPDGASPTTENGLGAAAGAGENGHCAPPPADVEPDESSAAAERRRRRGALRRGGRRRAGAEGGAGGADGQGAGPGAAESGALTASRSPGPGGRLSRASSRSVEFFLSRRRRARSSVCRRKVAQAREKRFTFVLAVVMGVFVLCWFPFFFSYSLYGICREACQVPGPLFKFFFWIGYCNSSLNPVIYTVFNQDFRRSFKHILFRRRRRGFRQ
Chain of Dual specificity protein phosphatase 6 (Homo sapiens) (Q16828 whole entry, looked up): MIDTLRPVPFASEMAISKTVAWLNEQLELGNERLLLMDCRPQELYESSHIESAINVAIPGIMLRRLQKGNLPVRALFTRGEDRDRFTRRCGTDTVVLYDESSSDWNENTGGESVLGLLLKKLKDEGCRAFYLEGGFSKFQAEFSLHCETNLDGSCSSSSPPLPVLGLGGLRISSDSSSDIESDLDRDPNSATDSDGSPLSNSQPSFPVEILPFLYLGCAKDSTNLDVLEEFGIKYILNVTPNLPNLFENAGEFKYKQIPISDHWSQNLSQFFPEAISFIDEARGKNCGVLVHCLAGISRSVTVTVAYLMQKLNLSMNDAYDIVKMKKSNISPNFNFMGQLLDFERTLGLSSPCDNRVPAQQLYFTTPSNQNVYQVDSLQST
Chain of Voltage-gated potassium channel subunit beta-2 (Rattus norvegicus) (P62483 whole entry, looked up): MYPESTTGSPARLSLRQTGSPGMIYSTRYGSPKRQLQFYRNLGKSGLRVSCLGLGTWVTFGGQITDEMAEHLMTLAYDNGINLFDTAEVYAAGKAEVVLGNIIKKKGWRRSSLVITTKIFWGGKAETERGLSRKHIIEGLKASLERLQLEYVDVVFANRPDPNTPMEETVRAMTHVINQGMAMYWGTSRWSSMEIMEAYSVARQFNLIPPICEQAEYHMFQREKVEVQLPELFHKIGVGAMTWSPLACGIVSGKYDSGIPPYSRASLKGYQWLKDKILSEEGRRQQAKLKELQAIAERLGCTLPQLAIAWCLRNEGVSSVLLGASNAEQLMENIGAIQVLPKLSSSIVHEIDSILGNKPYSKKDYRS

The term inhibition denotes the drop in the measured response relative to a control, in per cent. As for `Cc1nc(NCc2ccccc2)c(C(N)=O)c2c1COC(C)(C)C2`, the cell count in assay [1] was found to be 643. For the same compound, the inhibition in [1] is -5.8% (inactive); in assay [2], -17.6% (inactive); in assay [4] it was 9.39% (inactive); in assay [9], -5.71% (inactive). Further, the nuclei count in assay [2] was found to be 192%. Further, the figures for the z-score in assay [3] (setting [10]), in assay [3] (setting [11]) and in assay [3] (setting [12]) were 0.783, 0.565 and -0.208, respectively. Besides, the fluorescence slope in [5] was -0.512 (inactive). Also, the NADPH fluorescence slope in [6] is -7.6e-05 (inactive). For the same compound, the slope in assay [7] is 0.00486 (inactive). Besides, the compound was classed as inactive in assay [8].
For the compound `COc1ccc(Nc2oc(-c3cccs3)nc2C#N)cc1`, the cell count in assay [1] turned out to be 383. For the same compound, the inhibition in assay [1] was 2.9% (inactive); in assay [2], -134% (inactive); in [4], 15% (inactive); in [9] it was 16% (inactive). Also, the nuclei count in [2] is 142%. Also, the z-score in assay [3] (setting [10]) is 1.97; in assay [3] (setting [11]), -0.949; in [3] (setting [12]), -1.32. In [5], the fluorescence slope was -0.352 (inactive). The NADPH fluorescence slope in assay [6] is -1.7e-05 (inactive). Also, in assay [7], the slope was 0.00524 (inactive). For the same compound, the call in assay [8] was inactive.
Regarding `CNc1ccccc1-c1nc2ccccc2n(C)c1=O`, the cell count in [1] came to 545. In addition, the inhibition was 1.8% (inactive) in [1], -41.8% (inactive) in [2], 14% (inactive) in assay [4] and 16% (inactive) in assay [9]. In assay [2], this compound returned a nuclei count of 154%. For the same compound, the z-score in assay [3] (setting [10]) was 0.495; in assay [3] (setting [11]), -0.326; in assay [3] (setting [12]), 0.207. The fluorescence slope in [5] is -0.488 (inactive). The NADPH fluorescence slope in assay [6] was -7.9e-05 (inactive). The slope in assay [7] was 0.00346 (inactive). Also, in assay [8], the outcome is “active; weak signal in gallbladder and intestine”.
With `Fc1ccccc1/C=N/n1cnnc1`, the cell count in [1] stood at 540. Moreover, the inhibition in [1] was -6.3% (inactive); in [2], -60.4% (inactive); in [4], 4.25% (inactive); in assay [9], 5.22% (inactive). The same compound showed a nuclei count in assay [2] of 172%. Also, the z-score was 0.728 in assay [3] (setting [10]), -0.356 in [3] (setting [11]) and 0.425 in assay [3] (setting [12]). Also, in assay [5], the fluorescence slope is -0.297 (inactive). For the same compound, the NADPH fluorescence slope in assay [6] was -6.2e-06 (inactive). Moreover, the slope in assay [7] was 0.00552 (inactive). Besides, the compound was called inactive in [8].
For the compound `CCc1cc2c(=O)c(-c3cscn3)coc2c(CN(C)C)c1O`, the cell count in assay [1] is 517. For the same compound, the inhibition was -8.2% (inactive) in [1], -53.3% (inactive) in assay [2], 1.9e-07% (inactive) in assay [4] and 15.7% (inactive) in [9]. This compound had a nuclei count in assay [2] of 86.5%. For the same compound, the z-score was 0.222 in assay [3] (setting [10]), -0.434 in assay [3] (setting [11]) and 0.878 in [3] (setting [12]). Moreover, in assay [5], the fluorescence slope is -0.0873 (inactive). Moreover, the NADPH fluorescence slope in [6] was -2.5e-06 (inactive). In addition, the slope in assay [7] was 0.00409 (inactive). In assay [8], the compound was called inactive.
As to `OC1(c2cccc(C(F)(F)F)c2)CCN(c2ncnc3c2[nH]c2ccccc23)CC1`, the cell count in assay [1] stood at 447. In addition, the inhibition in [1] was -2.9% (inactive); in assay [2] it was -95% (inactive); in assay [4], 34.7% (inactive); in [9] it was 19.3% (inactive). Moreover, the nuclei count in assay [2] was determined as 165%. The values for the z-score in assay [3] (setting [10]), in assay [3] (setting [11]) and in assay [3] (setting [12]) were -0.506, 1.11 and -2.96, respectively. Further, the fluorescence slope in assay [5] is -0.454 (inactive). Moreover, in [6], the NADPH fluorescence slope is -5.6e-05 (inactive). For the same compound, in assay [7], the slope is 0.0037 (inactive). Also, the call in assay [8] was inactive.
For `COC(=O)c1ccc(Oc2nc3ccccc3n3c(C)nnc23)cc1`, the cell count in [1] came to 328. The inhibition in assay [1] is -6.8% (inactive); in assay [2], -57.8% (inactive); in assay [4], 24.7% (inactive); in assay [9], 27% (inactive). In addition, in [2], the nuclei count was 74%. Further, the z-score in [3] (setting [10]) is 0.524; in assay [3] (setting [11]), 1.04; in [3] (setting [12]), -0.937. In assay [5], the fluorescence slope was -0.434 (inactive). For the same compound, the NADPH fluorescence slope in [6] was -1.9e-05 (inactive). For the same compound, the slope in [7] is 0.00622 (inactive). The compound was classed as inactive in assay [8].
